Among the data in PubChem BioAssay are GFP response vs DMSO, GFP response relative to DMSO and GFP response, % of DMSO values, retold here.

Active and inactive are the calls of the source.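 The calls were made as follows, unless noted: active = GFP response above 150% of the DMSO level; inconclusive = fewer than 70 events counted for a yeast strain; inactive = the rest.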

A short description of assay [1]: RPL19A-GFP modulators, yeast TOR pathway, confirmation, cell-based, S. cerevisiae, flow cytometry, cherry picks, mother/daughter gates (AID 2270;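 active = GFP response below 50% of the DMSO control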). The conditions noted are these: S. cerevisiae RPL19A-GFP strain, 3 h, at 10 µM, stronger effect = lower value, 100 = same GFP as DMSO wells. In general terms: Flow cytometry measures light scatter and fluorescence of single cells or particles in a stream.

Assay [2] is described as follows: LAP4-GFP expression modulators in yeast, confirmation, cell-based, cherry picks, flow cytometry, mother/daughter gates (AID 2271;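 active = GFP response above 150% of the DMSO control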;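 also: ratio of sample to DMSO plate mean so 100% equals DMSO level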). The conditions noted are these: S. cerevisiae LAP4-GFP strain, 3 h, at 10 µM, stronger effect = higher value, 100 means same as DMSO control. The method, boiled down: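 Material: Alexa 633-stained baker's yeast GFP-fusion strain; Compound dosing: single test-compound dose, 10 µM final; Incubation: 30 °C, 3 h compound incubation, rotating; Detection: HT flow cytometry, GFP fluorescence channel; Control set: positive rapamycin (400 ng/mL), negative DMSO.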

Assay [3] in a line: modulators of MEP2-GFP levels in yeast, confirmation, S. cerevisiae, flow cytometry GFP, cherry picks (AID 2272;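 active = GFP response above 150% of the DMSO control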;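 also: ratio of well signal to plate DMSO mean so 100% equals DMSO level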). The conditions noted are these: S. cerevisiae MEP2-GFP strain, 3 h, at 10 µM, stronger effect = higher value.
Assay [4] can be described thus: AGP1-GFP expression modulators, hit retest, confirmation, cell-based, flow cytometry, S. cerevisiae, cherry picks (AID 2273).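 Also: median GFP channel fluorescence over the whole cell population gate.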 Particulars: S. cerevisiae AGP1-GFP strain, 3 h, at 10 µM.
The nature of assay [5]: modulators of CIT2-GFP expression in yeast, confirmation, S. cerevisiae, GFP fusion, cherry picks, mother/daughter gates (AID 2274). The conditions noted are these: S. cerevisiae CIT2-GFP strain, flow cytometry, 3 h, at 10 µM, stronger effect = higher value.
Where [6] appears, read: measured here: daughter cell gate.
Where [7] appears, read: measured here: mother cell gate.
Where [8] appears, read: measured here: daughter cell gate response.
Setting [9] is: measured here: mother cell gate response.

On to `Oc1c(Br)cc(Br)cc1C=Nc1ccc2c(c1)OCO2`, for which the GFP response vs DMSO is 98.2% (inactive) in assay [1], 88.5% in assay [1] (setting [6]), 98.5% in assay [1] (setting [7]) and 110% (inactive) in assay [3]. Moreover, the GFP response relative to DMSO in assay [2] was 190% (active); in assay [2] (setting [8]), 114%; in assay [2] (setting [9]) it was 174%. Also, the GFP response, % of DMSO in assay [4] is 99.3% (inactive); in assay [5] it was 97.8% (inactive); in assay [5] (setting [6]), 98.3%; in assay [5] (setting [7]), 91%.

Consider `COc1ccc(/C=C/C(=O)c2ccccc2O)cc1`, for which the GFP response vs DMSO in assay [1] is 96.8% (inactive); in assay [1] (setting [6]), 96.7%; in assay [1] (setting [7]), 98.8%; in assay [3], 102% (inactive). Moreover, the GFP response relative to DMSO in assay [2] is 102% (inactive); in assay [2] (setting [8]) it was 99.3%; in assay [2] (setting [9]) it was 99.5%. Besides, the GFP response, % of DMSO was 102% (inactive) in assay [4], 99.3% (inactive) in assay [5], 100% in assay [5] (setting [6]) and 98% in assay [5] (setting [7]).

As to `CCCc1[nH]nc2c1C(c1cc(OC)cc(OC)c1)C(C#N)=C(N)O2` (configuration not stated), the GFP response vs DMSO in assay [1] was 101% (inactive); in assay [1] (setting [6]), 99.8%; in assay [1] (setting [7]) it was 101%; in assay [3], 102% (inactive). The values for the GFP response relative to DMSO in assay [2], in assay [2] (setting [8]) and in assay [2] (setting [9]) were 103% (inactive), 100% and 106%, respectively. The GFP response, % of DMSO in assay [4] was 100% (inactive); in assay [5] it was 95.2% (inactive); in assay [5] (setting [6]), 93.2%; in assay [5] (setting [7]) it was 95.5%.

Turning to `N#Cc1ccc(Sc2ccccn2)c([N+](=O)[O-])c1`, the GFP response vs DMSO is 102% (inactive) in assay [1], 101% in assay [1] (setting [6]), 102% in assay [1] (setting [7]) and 102% (inactive) in assay [3]. Moreover, the GFP response relative to DMSO is 102% (inactive) in assay [2], 105% in assay [2] (setting [8]) and 103% in assay [2] (setting [9]). For the same molecule, the GFP response, % of DMSO was 97.8% (inactive) in assay [4], 104% (inactive) in assay [5], 99.7% in assay [5] (setting [6]) and 105% in assay [5] (setting [7]).

Regarding `CCc1ccc(-c2csc(NC(=O)COC(=O)CCc3nc4ccccc4s3)n2)cc1`, the GFP response vs DMSO is 105% (inactive) in assay [1], 102% in assay [1] (setting [6]), 106% in assay [1] (setting [7]) and 103% (inactive) in assay [3]. The values for the GFP response relative to DMSO in assay [2], in assay [2] (setting [8]) and in assay [2] (setting [9]) were 98.2% (inactive), 97.5% and 98.4%, respectively. In addition, the GFP response, % of DMSO in assay [4] was 103% (inactive); in assay [5] it was 106% (inactive); in assay [5] (setting [6]), 101%; in assay [5] (setting [7]), 105%.

Turning to `CCCc1nnc(N2C(=O)c3cccc4cccc(c34)C2=O)s1`, the GFP response vs DMSO in assay [1] was 103% (inactive); in assay [1] (setting [6]), 103%; in assay [1] (setting [7]) it was 102%; in assay [3] it was 103% (inactive). The GFP response relative to DMSO is 115% (inactive) in assay [2], 104% in assay [2] (setting [8]) and 113% in assay [2] (setting [9]). Further, the GFP response, % of DMSO in assay [4] was 108% (inactive); in assay [5], 113% (inactive); in assay [5] (setting [6]), 106%; in assay [5] (setting [7]), 115%.

For `Cc1cc(C)c2c(c1)/C(=C/C(=O)c1ccc(Br)s1)C(=O)N2`, the GFP response vs DMSO is 104% (inactive) in assay [1], 102% in assay [1] (setting [6]), 103% in assay [1] (setting [7]) and 105% (inactive) in assay [3]. Further, the GFP response relative to DMSO in assay [2] was 99.5% (inactive); in assay [2] (setting [8]), 101%; in assay [2] (setting [9]) it was 102%. In addition, the GFP response, % of DMSO was 97.8% (inactive) in assay [4], 94.4% (inactive) in assay [5], 93.8% in assay [5] (setting [6]) and 94.4% in assay [5] (setting [7]).

As to `O=C(Oc1c(Cl)cc(Cl)c2cccnc12)c1cccc([N+](=O)[O-])c1`, the GFP response vs DMSO is 106% (inactive) in assay [1], 92.9% in assay [1] (setting [6]), 108% in assay [1] (setting [7]) and 133% (inactive) in assay [3]. Moreover, the GFP response relative to DMSO was 244% (active) in assay [2], 183% in assay [2] (setting [8]) and 236% in assay [2] (setting [9]). For the same molecule, the GFP response, % of DMSO in assay [4] is 101% (inactive); in assay [5] it was 134% (inactive); in assay [5] (setting [6]), 121%; in assay [5] (setting [7]) it was 131%.

As for `COc1cccc2cc(C(=O)N3CCN(C/C=C/c4ccccc4)CC3)c(=O)oc12`, the GFP response vs DMSO in assay [1] is 98.6% (inactive); in assay [1] (setting [6]), 99.6%; in assay [1] (setting [7]), 98%; in assay [3] it was 103% (inactive). Moreover, the GFP response relative to DMSO was 97% (inactive) in assay [2], 95.9% in assay [2] (setting [8]) and 98.4% in assay [2] (setting [9]). Besides, the GFP response, % of DMSO was 96.7% (inactive) in assay [4], 95.9% (inactive) in assay [5], 93.8% in assay [5] (setting [6]) and 96.8% in assay [5] (setting [7]).

Consider `COCCCN(C(=O)c1ccco1)c1nc(-c2cc(OC)ccc2OC)cs1`, for which the GFP response vs DMSO was 95.8% (inactive) in assay [1], 96.4% in assay [1] (setting [6]), 94% in assay [1] (setting [7]) and 112% (inactive) in assay [3]. In addition, the GFP response relative to DMSO in assay [2] was 98.9% (inactive); in assay [2] (setting [8]), 96%; in assay [2] (setting [9]), 100%. In addition, the GFP response, % of DMSO in assay [4] was 98.4% (inactive); in assay [5], 100% (inactive); in assay [5] (setting [6]) it was 103%; in assay [5] (setting [7]), 99.3%.

For `COc1ccc(OC)c(NC(=O)c2cccc3c2C(=O)N(C2CCCCC2)C3)c1`, the GFP response vs DMSO in assay [1] is 97.8% (inactive); in assay [1] (setting [6]), 98.4%; in assay [1] (setting [7]) it was 98.4%; in assay [3], 98.3% (inactive). The figures for the GFP response relative to DMSO in assay [2], in assay [2] (setting [8]) and in assay [2] (setting [9]) were 92.8% (inactive), 92.8% and 90.8%, respectively. The GFP response, % of DMSO in assay [4] was 97.8% (inactive); in assay [5] it was 101% (inactive); in assay [5] (setting [6]), 103%; in assay [5] (setting [7]), 98.5%.

Regarding `Cc1cc(=O)n(-c2ccc3ccccc3n2)[nH]1`, the GFP response vs DMSO was 106% (inactive) in assay [1], 109% in assay [1] (setting [6]), 103% in assay [1] (setting [7]) and 102% (inactive) in assay [3]. The values for the GFP response relative to DMSO in assay [2], in assay [2] (setting [8]) and in assay [2] (setting [9]) were 115% (inactive), 120% and 116%, respectively. Besides, the GFP response, % of DMSO was 99.6% (inactive) in assay [4], 112% (inactive) in assay [5], 114% in assay [5] (setting [6]) and 107% in assay [5] (setting [7]).

With `COCCN1C2=C(COC(C)(C)C2)C(=S)NC1c1ccccc1` (configuration not stated), the GFP response vs DMSO in assay [1] is 98% (inactive); in assay [1] (setting [6]), 98.9%; in assay [1] (setting [7]) it was 99%; in assay [3], 107% (inactive). The figures for the GFP response relative to DMSO in assay [2], in assay [2] (setting [8]) and in assay [2] (setting [9]) were 94.1% (inactive), 96% and 94%, respectively. Moreover, the GFP response, % of DMSO was 99.1% (inactive) in assay [4], 107% (inactive) in assay [5], 108% in assay [5] (setting [6]) and 108% in assay [5] (setting [7]).

In the case of `CCCc1cc(N2CCN(c3ccccn3)CC2)n2nc(C)c(-c3ccccc3)c2n1`, the GFP response vs DMSO is 104% (inactive) in assay [1], 101% in assay [1] (setting [6]), 104% in assay [1] (setting [7]) and 160% (inactive) in assay [3]. Also, the GFP response relative to DMSO is 142% (inactive) in assay [2], 147% in assay [2] (setting [8]) and 140% in assay [2] (setting [9]). In addition, the GFP response, % of DMSO in assay [4] is 109% (inactive); in assay [5] it was 153% (active); in assay [5] (setting [6]), 154%; in assay [5] (setting [7]), 148%.

Consider `N=c1ccn(CC(=O)c2ccc(-c3ccccc3)cc2)cc1`, for which the GFP response vs DMSO is 99.7% (inactive) in assay [1], 99.3% in assay [1] (setting [6]), 98.8% in assay [1] (setting [7]) and 104% (inactive) in assay [3]. The values for the GFP response relative to DMSO in assay [2], in assay [2] (setting [8]) and in assay [2] (setting [9]) were 96.5% (inactive), 93.6% and 99.5%, respectively. Besides, the GFP response, % of DMSO in assay [4] was 92.1% (inactive); in assay [5], 96.4% (inactive); in assay [5] (setting [6]), 96.4%; in assay [5] (setting [7]), 95.6%.

As to `COC(CNC(=O)c1ccc2c3c(onc13)-c1ccccc1C2=O)OC`, the GFP response vs DMSO in assay [1] is 99.9% (inactive); in assay [1] (setting [6]) it was 103%; in assay [1] (setting [7]), 95.8%; in assay [3], 120% (inactive). Moreover, the GFP response relative to DMSO in assay [2] was 188% (active); in assay [2] (setting [8]) it was 170%; in assay [2] (setting [9]), 189%. In addition, the GFP response, % of DMSO in assay [4] is 86% (inactive); in assay [5], 91.3% (inactive); in assay [5] (setting [6]), 98.1%; in assay [5] (setting [7]), 83.7%.

Take `CCc1sc(C(=O)N2CCc3ccccc32)cc1C`: the GFP response vs DMSO in assay [1] is 94.9% (inactive); in assay [1] (setting [6]) it was 93.3%; in assay [1] (setting [7]) it was 94.6%; in assay [3], 99.3% (inactive). Besides, the GFP response relative to DMSO is 114% (inactive) in assay [2], 111% in assay [2] (setting [8]) and 114% in assay [2] (setting [9]). Further, the GFP response, % of DMSO in assay [4] is 96.8% (inactive); in assay [5], 87.5% (inactive); in assay [5] (setting [6]), 85.2%; in assay [5] (setting [7]), 88.2%.
